# Screens (PubChem BioAssay)
# eIF4E 4G PPI: blocks eIF4E binding to eIF4G; P63073+Q04637; TR-FRET eIF4E-eIF4GI(517-606) binding, 2 h; inhibition, % at 21.7 µM; 220,000 tested, 0.37% active;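 active = inhibition above about 30%, limit read from the data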;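 also: 0% = full FRET control wells and 100% = background wells lacking eIF4GI fragment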
# PERK inh: human PERK inhibition, primary cell-based screen; inhibition, % at 5.6 µM; 220,000 tested, 0.17% active; CHO PERK-DD fusion, SEAP luminescence translation reporter; Q9NZJ5;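 active = inhibition above the mean inhibition of all tested compounds plus 3 SD, set separately per screening campaign, cut at about 2.9% in these data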;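 also: PERK kinase domain activated by AP20187 dimerizer at 100 nM; 0% = DMSO with dimerizer and 100% = rapamycin at 8.4 µM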
# Runt-CBFb FRET: inhibitors of human RUNX1 Runt domain binding to CBFb; Cerulean-Runt/Venus-CBFb FRET ratio 530/480, 1 h; AID 1496; 220,000 tested, 0.46% active; inhibition, % at 20 µM;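 active = inhibition over about 50% at 20 µM in the single-dose screen, limit read from the data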;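 also: 0% = DMSO wells and 100% = excess unlabeled CBFb competitor control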
#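 test system = Cerulean-Runt domain fusion protein, energy donor | probe or stimulus = Venus-CBFb binding partner, 100 nM | incubation = two 1 h room-temperature incubations shielded from light | detection = fluorescence energy transfer, 422 nm excitation, 530/480 nm emission | measure = loss of energy transfer signal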
# RanGTP-Imp inh: inhibitors of RanGTP-importin-beta interaction, primary screen, biochemical, FRET, CFP-Ran, YFP-importin-beta, homogeneous; cell-free CFP-Ran/YFP-importin-beta FRET ratio; inhibition, % (no concentration beside the values); 300,000 tested, 1.1% active; AID 2216;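 active = more than half of the replicate wells show a fall in the fluorescence ratio signal beyond about 16%, limit read from the data, passing the limit was not always enough; inconclusive = exactly half of the replicate wells pass the set limit; inactive = fewer than half of replicates pass the limit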;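 also: 0% = DMSO wells and 100% = Ran loaded with GDP instead of GTP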
# Runt-SMMHC FRET: Runt domain-CBFb-SMMHC interaction inhibition. Cerulean-Runt/Venus-CBFb-SMMHC FRET ratio 530/480, 1 h. 220,000 tested, 0.74% active. Q01196+Q13951. inhibition, % at 20 µM. AID 1434;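 active = mean inhibition across duplicate retests at 20 µM reaching about 50%, limit read from the data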;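 also: 0% = DMSO wells and 100% = wells with excess untagged CBFb-SMMHC; inhibitors lower the FRET ratio by blocking Runt binding to CBFb-SMMHC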
# Hck Nef HTS: inhibitors of human Hck kinase activated by Nef; AID 463187; 220,000 tested, 0.68% active; Recombinant Hck-YEEI plus Nef, Z-Lyte FRET kinase assay; inhibition, % at 20 µM;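 active = Hck-Nef kinase inhibition above about 50%, limit read from the data; inactive = inhibition below that limit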;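 also: 0% = DMSO with Hck plus Nef and 100% = Hck alone without Nef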
# Target sequence (P08631 whole entry, looked up): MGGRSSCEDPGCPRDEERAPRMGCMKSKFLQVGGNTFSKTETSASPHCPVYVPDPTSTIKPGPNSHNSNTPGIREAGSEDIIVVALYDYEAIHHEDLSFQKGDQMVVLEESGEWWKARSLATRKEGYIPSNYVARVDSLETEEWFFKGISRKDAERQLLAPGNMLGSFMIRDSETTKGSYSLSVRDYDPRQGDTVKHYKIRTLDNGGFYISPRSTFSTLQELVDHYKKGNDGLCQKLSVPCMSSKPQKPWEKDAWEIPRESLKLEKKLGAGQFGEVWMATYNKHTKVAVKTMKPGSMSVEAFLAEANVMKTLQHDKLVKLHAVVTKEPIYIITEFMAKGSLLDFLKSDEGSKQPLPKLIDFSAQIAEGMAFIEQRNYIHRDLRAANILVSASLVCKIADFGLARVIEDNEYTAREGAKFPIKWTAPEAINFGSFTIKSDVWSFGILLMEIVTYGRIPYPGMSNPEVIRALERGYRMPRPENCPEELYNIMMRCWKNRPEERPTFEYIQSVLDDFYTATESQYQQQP
# * marks the source's active call; other numbers are inactive results; u = inconclusive; x = no result shown; ! = repeats disagree; [ ] = remark or other dose. Rows were chosen to be rich in hits. Some 2.2% of all compounds tested hit in one or more screens of this group.
SMILES,eIF4E 4G PPI,PERK inh,Runt-CBFb FRET,RanGTP-Imp inh,Runt-SMMHC FRET,Hck Nef HTS
N#C/C(=C\c1c(N2CCOCC2)nc2ccccn2c1=O)C(=O)NC1CCS(=O)(=O)C1 (stereo not drawn),-0.9,0.0,9.5,3.2,81.7*,6.8
Cc1ccc(OCCC(=O)Nc2ccc(S(=O)(=O)Nc3cc(C)nc(C)n3)cc2)cc1,x,x,x,19.5*,x,x
CCCn1c(=N)c(S(=O)(=O)c2ccccc2)cc2c(=O)n3cccc(C)c3nc21,x,x,x,144.6*,x,x
CC(=O)Nc1ccc(S(=O)(=O)c2c(N)n(CCN3CCOCC3)c3nc4ccccc4nc23)cc1,0.4,0.3,29.8,-2.3,10.0,30.9
O=C1C=C(Nc2ccc(Cl)cc2)CC(c2ccco2)C1 (stereo not drawn),-0.4,-0.7,1.3,28.8*,-0.7,9.9
Cn1c2ccccc2c(=O)c2ccc(C#CC3(O)CCCCC3)cc21,x,x,x,164.6*,x,x
CCOC(=O)CNS(=O)(=O)c1ccc2c3c(cccc13)C(=O)N2CC,1.4,0.7,0.5,21.3*,86.5*,-52.8
O=c1oc2ccc3ccccc3c2cc1-c1nnc(-c2cccs2)o1,-2.0,1.1,18.7,113.5*,58.5*,0.5
CCOCCCn1c(=N)c(C(N)=S)cc2c(=O)n3cccc(C)c3nc21,-3.5,-1.5,17.8,173.3*,x,19.4
O=C(O)c1ccc(-c2ccccn2)s1,3.5,1.3,-0.9,-2.6,3.6,20.2
c1ccn2c(c1)nc1c2nc2ccccn21,5.0,1.0,20.0,-3.7,71.5*,66.0*
CCC(NC(=S)NC1CCCCC1)c1ccccc1 (stereo not drawn),x,x,x,1.0,x,x
COc1ccc(Cn2c(=N)c(C(=O)NCC3CCCO3)cc3c(=O)n4ccccc4nc32)cc1 (stereo not drawn),x,x,x,22.6*,x,x
Cc1ccc(-n2c(-c3ccco3)n[nH]c2=S)cc1,-0.9,1.2,8.4,u,11.4,15.2
O=c1nc2n(Cc3ccccc3)c3ccccc3cc-2c(=O)[nH]1,8.2,1.1,63.1*,89.4*,82.3*,15.9
CCOc1ccc(NC2=CC(=O)CC(c3ccco3)C2)cc1 (stereo not drawn),-1.1,0.5,3.1,4.6,1.1,17.7
O=c1c(Cc2ccc(F)cc2)c(O)ccn1CCc1cnc[nH]1,4.5,1.0,-1.9,0.2,-0.1,25.6
O=C1C=C(Nc2cccc(O)c2)CC(c2ccco2)C1 (stereo not drawn),3.4,0.6,0.6,64.2*,-8.1,9.4
N#Cc1ccc(-c2csc(NC3=NCCCCC3)n2)cc1,53.3*[fluorescence artefact?],-0.9,-6.1,3.0,1.1,4.5
CC1(C)CC(=O)C(C=Nc2cccc(/N=C/C3=C(O)CC(C)(C)CC3=O)n2)=C(O)C1,0.5,0.1,3.1,32.4*,6.8,1.0
O=S(=O)(c1ccccc1Cl)N1CCCC1c1nc(-c2ccccc2Cl)no1 (stereo not drawn),0.7,0.0,-1.4,4.8,-3.3,0.7
[O-]/C(=C(\C(=S)Nc1cccc2ccccc12)[n+]1ccccc1)c1ccc(Cl)s1,10.6,0.3,24.8,0.7,15.2,2.9
COc1ccc2nccc(/C=C/c3ccnc4ccc(OC)cc34)c2c1,3.0,-2.3,-0.3,61.5*,81.7*,-59.4
COc1ccc(Cn2c(/C=C/c3ccccc3)nc3ccccc32)cc1,-1.4,-0.5,-0.5,28.2*,-4.1,3.2
Cc1cc(C)c2c(N)c(C(=O)C(C)(C)C)sc2n1,15.5,0.1,92.7*,1.2,91.7*,-5.2
SMILES,eIF4E 4G PPI,PERK inh,Runt-CBFb FRET,RanGTP-Imp inh,Runt-SMMHC FRET,Hck Nef HTS
CCc1c(-c2ccccc2)nc2nc(C)c(C)nn12,-2.0,0.0,-0.2,49.8*,-3.9,8.9
Clc1ccc(OCCn2cnc3ccccc32)c(Cl)c1,0.5,-0.1,-5.6,1.3,-10.8,7.3
O=[N+]([O-])c1ccc(C2NS(=O)(=O)N=C3CCCCCN32)cc1 (stereo not drawn),1.9,3.6*,6.7,-3.1,-1.2,6.5
COc1ccc(NC(=O)CCCCC(=O)Nc2ccc(OC)cc2OC)c(OC)c1,x,x,x,3.9,x,x
Cn1c(C(=O)N2CCCc3ccccc32)cc2c(=O)n3ccccc3nc21,1.9,-1.5,0.0,4.6,8.4,4.2
CC(=O)Nc1sc2c(c1-c1nc3ccccc3s1)CCN(C(C)C)C2,-1.1,0.4,23.7,x,85.4*,-36.9
CCc1ccc(C2=CC(c3cc(Br)ccc3F)n3ncnc3N2)cc1 (stereo not drawn),0.5,1.5,-1.1,x,75.1*,-0.5
CCCCn1c(=O)nc2n(-c3ccccc3)c3ccccc3cc-2c1=O,18.4,-0.8,10.4,142.3*,60.4*,16.6
CCOC(=O)c1cc2c(=O)n3cccc(C)c3nc2n(Cc2ccco2)c1=NC(=O)c1cccnc1,22.3,-0.3,102.2*,x,62.6*,14.7
COc1ccc(CN2CN(S(=O)(=O)c3ccccc3)c3nc4ccccc4nc32)cc1,-0.7,-1.6,0.8,4.6,-0.5,9.2
Cc1cc(C)cc(NC(=O)c2ccccc2CC[N+](=O)[O-])c1,76.4*,-0.9,-2.8,2.1,3.7,1.4
CC(=O)C1C(c2ccc(C)cc2)c2c(noc2C)CC1(C)O (stereo not drawn),1.4,1.0,0.3,u,-0.3,28.1
Cc1cc(C)n2nc(S(=O)(=O)Nc3c(Cl)cccc3Cl)nc2n1,0.1,0.6,-0.2,1.6,3.0,21.0
Cc1ccc(C(=O)CSC2=C(C#N)C(c3ccco3)CC(=O)N2)c(C)c1 (stereo not drawn),3.5,-0.1,8.7,-95.8,-0.5,0.0
c1ccc2c(c1)nc(N1CCOCC1)c1ccccc12,3.5,0.3,-0.7,-3.3,-2.0,29.6
Cc1cc(C(=O)CN2C(=O)c3cccc(N)c3C2=O)c(C)n1Cc1cccs1,-4.1,-0.4,19.1,66.4*,61.6*,1.8
CCn1nc(C)cc1Nc1ccccc1,-1.5,-0.1,2.1,37.3*,-4.5,-8.4
CCN1CCC(NC(=O)Nc2ccccc2C(=O)OC)CC1,-6.6,0.7,1.7,0.4,2.2,-14.9
O=C1CCCCCN1Cc1ccccc1,4.6,0.6,-1.8,3.1,1.1,-1.6
CCCCOC(=O)C(C)Nc1n[nH]c(=S)[nH]c1=O (stereo not drawn),0.4,0.3,-3.1,1.0,-6.8,0.5
Cc1sc2nc(SCC(=O)NCc3ccco3)n(CCc3ccccc3)c(=O)c2c1C,2.9,-0.8,-0.9,0.8,-1.9,2.5
COC(=O)c1ccc(C(=O)OC)c(NC(=S)N2CCCC(C)C2)c1 (stereo not drawn),-3.1,0.3,17.0,54.0*,34.1,4.1
CCc1nnc(NC(=O)C(C)Sc2ccccc2)s1 (stereo not drawn),0.7,-0.8,-0.4,24.9*,-0.2,0.9
CC(=O)Nc1ccc2c(c1)C(=O)N(c1cccc(C)c1)C2=O,2.2,1.4,-0.1,3.1,-0.8,20.4
CCOC(=O)C(C)c1c(C(=O)c2ccc(C)nc2)c2ccccc2n1C (stereo not drawn),-0.7,0.1,4.0,-1.3,52.1*,2.3
SMILES,eIF4E 4G PPI,PERK inh,Runt-CBFb FRET,RanGTP-Imp inh,Runt-SMMHC FRET,Hck Nef HTS
CC(C)N1CCN(Cc2nc(-c3ccccc3)cs2)CC1CCO (stereo not drawn),-1.4,0.1,0.9,-2.0,-3.9,1.3
COc1cc2c(cc1OC)CN(CC(=O)Nc1ccc(F)cc1F)CC2,x,x,x,19.5*,x,x
Cc1cc(C)c2c(N)c(C(=O)c3ccccc3)sc2n1,-5.7,0.3,-1.8,1.8,3.7,8.0
O=C(Cn1nnc2ccccc2c1=O)NCC1CCC(C(=O)O)CC1 (stereo not drawn),2.5,3.2*,0.9,4.0,-32.9,0.4
O=C1NC(c2ccco2)Nc2sc3c(c21)CCN(Cc1ccccc1)C3 (stereo not drawn),-4.1,1.5,49.4,x,58.7*,11.9
O=C(CNC(=O)c1ccc(Cl)cc1)NC1CCCCC1,x,x,x,3.8,x,x
